Test results taken from ChEMBL document CHEMBL4706586, “Structure-activity relationships for a series of (Bis(4-fluorophenyl)methyl)sulfinylethyl-aminopiperidines and -piperidine amines at the dopamine transporter: Bioisosteric replacement of the piperazine improves metabolic stability” (Eur J Med Chem, 2020).
pKi: −log10 of the molar value.

Assays:
D(4) dopamine receptor = molecular target: T1, D(4) dopamine receptor (Homo sapiens, UniProt P21917); assay: Displacement of [3H]-N-methylspiperone from human D4.4 receptor expressed in HEK293 cell membranes measured after 60 mins by microbeta scintillation counting method; set-up: species or system Membrane
T1 sequence (P21917 whole entry): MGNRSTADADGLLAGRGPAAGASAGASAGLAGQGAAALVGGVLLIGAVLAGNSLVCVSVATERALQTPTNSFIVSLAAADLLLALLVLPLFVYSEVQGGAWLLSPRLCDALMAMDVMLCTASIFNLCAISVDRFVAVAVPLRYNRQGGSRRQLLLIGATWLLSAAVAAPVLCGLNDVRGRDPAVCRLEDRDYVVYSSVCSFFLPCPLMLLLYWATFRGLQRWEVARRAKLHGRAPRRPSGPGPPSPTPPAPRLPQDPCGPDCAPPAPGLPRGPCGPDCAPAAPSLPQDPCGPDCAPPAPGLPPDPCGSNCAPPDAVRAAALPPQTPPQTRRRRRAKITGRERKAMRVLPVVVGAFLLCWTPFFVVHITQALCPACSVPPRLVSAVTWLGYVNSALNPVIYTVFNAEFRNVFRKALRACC
Procedure, shortened: (§1)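 Membranes from HEK293 cells stably expressing human D2LR, D3R or D4.4R; 20 μg/well protein (D2LR, D3R) or 30 μg/well (D4.4R); [3H]-N-methylspiperone 0.4 nM final; half-log dilutions in 30% DMSO, triplicate; 60 min RT; nonspecific 10 μM (+)-butaclamol.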

[1] = molecular target: Sodium-dependent serotonin transporter (Rattus norvegicus, UniProt P31652); assay: Displacement of [3H]citalopram from SERT in Sprague-Dawley rat midbrain membranes incubated for 60 mins by microbeta scintillation counting method; type: cell membranes, Membrane
Chain of Sodium-dependent serotonin transporter (P31652 whole entry): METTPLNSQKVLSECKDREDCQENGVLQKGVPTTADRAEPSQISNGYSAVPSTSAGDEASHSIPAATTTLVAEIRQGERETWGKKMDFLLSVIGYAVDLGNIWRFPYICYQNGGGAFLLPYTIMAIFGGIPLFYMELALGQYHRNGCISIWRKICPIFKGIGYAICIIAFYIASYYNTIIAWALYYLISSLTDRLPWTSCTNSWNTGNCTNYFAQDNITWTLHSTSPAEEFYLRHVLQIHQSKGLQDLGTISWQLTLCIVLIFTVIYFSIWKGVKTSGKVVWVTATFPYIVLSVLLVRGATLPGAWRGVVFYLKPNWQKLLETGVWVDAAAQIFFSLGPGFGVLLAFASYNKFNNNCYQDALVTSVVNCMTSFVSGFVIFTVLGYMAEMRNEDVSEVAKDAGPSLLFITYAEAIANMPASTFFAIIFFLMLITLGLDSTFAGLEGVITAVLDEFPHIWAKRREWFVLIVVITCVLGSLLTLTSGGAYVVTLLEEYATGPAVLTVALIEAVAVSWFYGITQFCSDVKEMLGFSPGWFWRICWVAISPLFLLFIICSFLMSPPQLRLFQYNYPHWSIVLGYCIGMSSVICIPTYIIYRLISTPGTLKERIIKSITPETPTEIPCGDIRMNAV

[2] = Displacement of [3H]-Nisoxetine from NET in Sprague-Dawley rat frontal cortex membrane after 180 mins by microbeta scintillation counting method; type: cell membranes
Rattus norvegicus = organism: Rattus norvegicus; assay: Selectivity ratio of Ki for SERT in Sprague-Dawley rat midbrain membranes to Ki for DAT in Sprague-Dawley rat striatum membranes
[3] = Selectivity ratio of Ki for sigma 1 receptor in guinea pig brain cortex membranes to Ki for DAT in Sprague-Dawley rat striatum membranes; type: cell membranes
[4] = Metabolic stability in rat liver microsomes assessed as compound remaining at 10 uM in presence of NADPH regenerating system by LC-MS/MS analysis; type: ADME, Microsome
[5] = molecular target: Sodium-dependent dopamine transporter (Rattus norvegicus, UniProt P23977); assay: Displacement of [3H]WIN35428 from DAT in Sprague-Dawley rat striatal membranes incubated for 120 mins by microbeta scintillation counting method; type: cell membranes, Striatum, Membrane
Chain of Sodium-dependent dopamine transporter (P23977 whole entry): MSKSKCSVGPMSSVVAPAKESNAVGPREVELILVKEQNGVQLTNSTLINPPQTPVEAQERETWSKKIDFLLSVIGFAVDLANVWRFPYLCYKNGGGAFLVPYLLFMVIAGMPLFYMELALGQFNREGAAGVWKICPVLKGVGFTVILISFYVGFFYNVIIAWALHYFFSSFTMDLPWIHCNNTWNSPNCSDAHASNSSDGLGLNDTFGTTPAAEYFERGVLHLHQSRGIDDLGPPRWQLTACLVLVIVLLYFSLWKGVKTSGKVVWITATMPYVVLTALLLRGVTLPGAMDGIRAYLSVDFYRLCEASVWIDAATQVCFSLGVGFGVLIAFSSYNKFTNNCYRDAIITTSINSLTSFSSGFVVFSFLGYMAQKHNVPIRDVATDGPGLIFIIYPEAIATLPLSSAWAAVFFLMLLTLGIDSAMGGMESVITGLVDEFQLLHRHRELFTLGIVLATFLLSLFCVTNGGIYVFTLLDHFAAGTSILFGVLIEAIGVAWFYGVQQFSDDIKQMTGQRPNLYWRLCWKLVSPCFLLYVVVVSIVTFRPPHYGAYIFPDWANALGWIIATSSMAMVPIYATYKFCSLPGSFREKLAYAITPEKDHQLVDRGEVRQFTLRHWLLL

[6] = Metabolic stability in rat liver microsomes assessed as compound remaining at 10 uM incubated for 60 mins in presence of NADPH regenerating system by LC-MS/MS analysis; type: ADME, Microsome; settings: 1 h
D(3) dopamine receptor = D(3) dopamine receptor (Homo sapiens, UniProt P35462); assay: Displacement of [3H]-N-methylspiperone from human D3 receptor expressed in HEK293 cell membranes measured after 60 mins by microbeta scintillation counting method; set-up: species or system Membrane; procedure, shortened: as §1
Chain of D(3) dopamine receptor (P35462 whole entry): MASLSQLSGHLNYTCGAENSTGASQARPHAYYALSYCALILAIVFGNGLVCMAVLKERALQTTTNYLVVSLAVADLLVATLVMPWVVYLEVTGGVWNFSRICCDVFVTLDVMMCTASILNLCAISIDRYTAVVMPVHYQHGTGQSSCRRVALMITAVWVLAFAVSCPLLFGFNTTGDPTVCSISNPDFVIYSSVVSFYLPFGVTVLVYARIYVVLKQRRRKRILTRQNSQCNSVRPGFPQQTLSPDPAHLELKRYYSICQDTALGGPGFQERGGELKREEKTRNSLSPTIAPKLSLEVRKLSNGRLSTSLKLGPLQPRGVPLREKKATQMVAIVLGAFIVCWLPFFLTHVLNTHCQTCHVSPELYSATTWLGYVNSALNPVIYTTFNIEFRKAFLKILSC

D(2) dopamine receptor = D(2) dopamine receptor (Homo sapiens, UniProt P14416); assay: Displacement of [3H]-N-methylspiperone from human D2L receptor expressed in HEK293 cell membranes measured after 60 mins by microbeta scintillation counting method; set-up: species or system Membrane; procedure, shortened: as §1
Chain of D(2) dopamine receptor (P14416 whole entry): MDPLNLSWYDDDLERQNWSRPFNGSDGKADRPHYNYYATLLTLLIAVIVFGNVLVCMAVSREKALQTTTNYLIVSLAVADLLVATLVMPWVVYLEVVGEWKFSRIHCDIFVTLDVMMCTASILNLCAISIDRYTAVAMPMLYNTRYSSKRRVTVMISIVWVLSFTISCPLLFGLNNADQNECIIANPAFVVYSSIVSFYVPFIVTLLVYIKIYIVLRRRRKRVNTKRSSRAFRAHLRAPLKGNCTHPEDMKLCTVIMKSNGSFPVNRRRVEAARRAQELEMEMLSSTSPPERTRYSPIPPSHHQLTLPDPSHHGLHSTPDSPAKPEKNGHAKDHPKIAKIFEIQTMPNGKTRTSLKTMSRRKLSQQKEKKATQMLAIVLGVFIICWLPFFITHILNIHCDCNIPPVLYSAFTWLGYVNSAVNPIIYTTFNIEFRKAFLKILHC

[7] = molecular target: Sigma non-opioid intracellular receptor 1 (Cavia porcellus, UniProt Q60492); assay: Displacement of [3H](+)-pentazocine from sigma 1 receptor in guinea pig brain cortex membranes after 120 mins by scintillation counting analysis; type: cell membranes, Membrane
Chain of Sigma non-opioid intracellular receptor 1 (Q60492 whole entry): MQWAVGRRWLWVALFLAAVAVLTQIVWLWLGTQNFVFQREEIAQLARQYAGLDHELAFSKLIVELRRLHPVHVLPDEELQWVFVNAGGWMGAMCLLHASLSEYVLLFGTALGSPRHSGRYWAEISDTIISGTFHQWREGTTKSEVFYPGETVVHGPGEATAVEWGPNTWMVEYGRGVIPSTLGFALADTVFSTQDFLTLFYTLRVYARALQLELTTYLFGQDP
Procedure, shortened: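 Male guinea pig cortex membranes in 10 mM Tris-HCl/0.32 M sucrose pH 7.4, 5.0 mg/well original wet weight; [3H](+)-pentazocine 3 nM final; inhibitor serial dilutions in 30% DMSO vehicle, triplicate; 120 min at RT; nonspecific with 10 μM PRE084 or (+)-pentazocine.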

[8] = Toxicity in Swiss Webster mouse assessed as stimulation of ambulatory activity by measuring total distance travelled at 1 to 30 mg/kg, ip measured every 5 mins for 2 hrs; type: organism-based; settings: in vivo, dose 1-30 mg/kg
[9] = Metabolic stability in mouse liver microsomes assessed as compound remaining at 10 uM incubated for 60 mins in presence of NADPH regenerating system by LC-MS/MS analysis; type: ADME, Microsome; settings: 1 h
[10] = Toxicity in Swiss Webster mouse assessed as stimulation of ambulatory activity by measuring total distance travelled at 30 mg/kg, ip measured every 5 mins for 2 hrs; type: organism-based; settings: in vivo

| Compound | pKi (D(4) dopamine receptor) | pKi [1] | pKi [2] | Ratio Ki (Rattus norvegicus) | Ratio Ki [3] | Stabilty [4] [%] | pKi [5] | Stabilty [6] [%] | pKi (D(3) dopamine receptor) | pKi (D(2) dopamine receptor) | pKi [7] | Activity [8] [cm] | Stabilty [9] [%] | Activity [10] [cm] |
| --- | --- | --- | --- | --- | --- | --- | --- | --- | --- | --- | --- | --- | --- | --- |
| O=C(c1ccccc1)N1CCC(NCCSC(c2ccc(F)cc2)c2ccc(F)cc2)CC1 | 5.39 | 6.55 | 6.04 | 62.8 | 0.45 | 100 | 8.35 | 7 | 5.60 | 5.54 | 8.69 |  |  |  |
| O=C(c1ccc(F)cc1)N1CCC(NCC[S+]([O-])C(c2ccc(F)cc2)c2ccc(F)cc2)CC1 (configuration not stated) | < 4.00 |  | 4.64 | 60.1 | 18.7 | 100 |  | 79 | 4.55 | 3.81 | 5.84 | < 3000 |  |  |
| O=C(c1ccc(F)cc1F)N1CCC(NCCSC(c2ccc(F)cc2)c2ccc(F)cc2)CC1 |  | 6.53 | 5.79 |  |  | 100 | 7.52 | 85 | 5.49 | 5.13 | 7.69 | < 3000 | 33 |  |
| COC(=O)[C@H]1[C@@H](OC(=O)c2ccccc2)C[C@@H]2CC[C@H]1N2C [COCAINE] |  |  |  |  |  |  |  |  |  |  |  |  |  | 8000 |
| [O-][S+](CCNC1CCN(Cc2ccc(F)cc2)CC1)C(c1ccc(F)cc1)c1ccc(F)cc1 (configuration not stated) | 4.11 |  | 4.95 | 7.37 | 0.52 | 100 |  | 95 | 4.91 | 4.91 | 7.58 | < 3000 |  |  |
